# Measurements published in ChEMBL document CHEMBL1156490, “TLR9 agonist acts by different mechanisms synergizing with bevacizumab in sensitive and cetuximab-resistant colon cancer xenografts” (2007).
# Activity calls are given as the source filed them. The calls are words filed in the database; no cut-off is given here.
# Experiments:
# [1] = tested on: Homo sapiens; test: Potentiation of bevacizumab-induced inhibition of activated form of pAkt expression in human GEO tumor xenografts in BALB/c mouse at 1 mg/kg, ip three times a week for 4 weeks measured after 8 weeks by ELISA; assay type: functional, organism-based; design: dose 1 mg/kg
# [2] = tested on: Homo sapiens; test: Inhibition of activated form of pAkt expression in human GEO tumor xenografts in BALB/c mouse at 1 mg/kg, ip three times a week for 4 weeks measured after 8 weeks by ELISA; assay type: functional, organism-based; design: dose 1 mg/kg
# [3] = tested on: Homo sapiens; test: Potentiation of bevacizumab-induced antitumor activity against human GEO tumor xenografted BALB/c mouse at 1 mg/kg, ip three times a week for 4 weeks measured after 8 weeks; assay type: functional, organism-based; design: dose 1 mg/kg
# Method in brief: (§1)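 Athymic nude mice, five weeks old, received s.c. GEO, LS174T or GEO-CR cells (10^7 per mouse) in Matrigel and were randomized at day 7, 10 per group. Dosing was i.p. 1 mg/kg three times weekly plus i.p. bevacizumab 5 mg/kg twice weekly, on days 7–11, 14–18 and 21–25; only the first agent continued on days 28–32. Tumor volume = π/6 × larger × (smaller diameter)². Analysis was by Student's t test.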
# [4] = tested on: Homo sapiens; test: Antitumor activity in cetuximab-resistant human GEO-CR tumor xenografted BALB/c mouse at 1 mg/kg, ip administered 3 times per week for 4 weeks; assay type: functional, organism-based; design: dose 1 mg/kg
# Method in brief: (§2)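 Athymic nude mice, five weeks old, received s.c. GEO, LS174T or GEO-CR colon cancer cells (10^7 per mouse) in Matrigel. Tumors were detected after 7 days and groups of 10 were randomized. Dosing was i.p. at 1 mg/kg three times per week for 4 weeks. Tumor volume = π/6 × larger diameter × (smaller diameter)². Groups were compared by Student's t test.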
# [5] = tested on: HUVEC; test: Inhibition of VEGF-stimulated network formation in HUVEC at 1 uM; assay type: functional, cell-based; conditions: Homo sapiens
# Method in brief: (§3)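 HUVEC (4 × 10^5) in RPMI 1640 were seeded on solidified Matrigel (prepared 30 min at 37°C), with or without 1 μM test agent. Cultures were kept at 37°C and photographed at 0 and 24 h to assess capillary tube and network formation.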
# [6] = tested on: Homo sapiens; test: Inhibition of mVEGF level in human GEO tumor xenografted in BALB/c mouse at 1 mg/kg, ip three times a week for 4 weeks measured after 8 weeks by ELISA; assay type: functional, organism-based; design: dose 1 mg/kg
# Method in brief: (§4)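 Serum was taken from killed xenograft-bearing mice and assayed by sandwich ELISA. Plates were coated overnight at 4°C with anti-hVEGF or anti-mVEGF polyclonal antibody (1 μg/ml in PBS, pH 7.5), with avidin–biotinylated HRP detection and absorbance read at 490 nm. Concentrations came from linear regression of recombinant hVEGF or mVEGF standard curves.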
# [7] = tested on: LS174T; test: Potentiation of bevacizumab-induced antitumor activity against human LS174T tumor xenografted BALB/c mouse at 1 mg/kg, ip three times a week for 4 weeks measured after 8 weeks; assay type: functional; conditions: route intraperitoneal; method in brief: as §1
# [8] = tested on: LS174T; test: Potentiation of bevacizumab-induced antitumor activity against human LS174T tumor xenografted BALB/c mouse assessed as induction of necrosis at 1 mg/kg, ip three times for week for 4 weeks measured after 8 weeks; assay type: functional; conditions: route intraperitoneal
# Method in brief: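 LS174T s.c. xenografts (10^7 cells in Matrigel) in nude mice received the combined i.p. schedule (1 mg/kg three times weekly plus bevacizumab 5 mg/kg twice weekly). Necrosis was judged by pathological and immunohistochemical analysis of formalin-fixed paraffin sections (5 μm).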
# [9] = tested on: Homo sapiens; test: Inhibition of activated form of pMAPK expression in human GEO tumor xenografts in BALB/c mouse at 1 mg/kg, ip three times a week for 4 weeks measured after 8 weeks by ELISA; assay type: functional, organism-based; design: dose 1 mg/kg
# [10] = tested on: Homo sapiens; test: Potentiation of bevacizumab-induced inhibition of activated form of VEGF expression in human GEO tumor xenografts in BALB/c mouse at 1 mg/kg, ip three times a week for 4 weeks measured after 8 week by ELISA; assay type: functional, organism-based; design: dose 1 mg/kg
# [11] = tested on: Homo sapiens; test: Potentiation of bevacizumab-induced inhibition of mVEGF level in human GEO tumor xenografted in BALB/c mouse at 1 mg/kg, ip three times a week for 4 weeks measured after 8 weeks by ELISA; assay type: functional, organism-based; design: dose 1 mg/kg; method in brief: as §4
# [12] = tested on: Homo sapiens; test: Potentiation of bevacizumab-induced inhibition of hVEGF level in human GEO tumor xenografts in BALB/c mouse at 1 mg/kg, ip three times a week for 4 weeks measured after 8 weeks by ELISA; assay type: functional, organism-based; design: dose 1 mg/kg; method in brief: as §4
# [13] = tested on: HUVEC; test: Inhibition of VEGF-stimulated capillary tube formation in HUVEC at 1 uM; assay type: functional, cell-based; conditions: Homo sapiens; method in brief: as §3
# [14] = tested on: LS174T; test: Antitumor activity against human LS174T tumor xenografted BALB/c mouse assessed as tumor volume at 1 mg/kg, ip three times a week for 4 weeks measured after 8 weeks; assay type: functional; conditions: route intraperitoneal; method in brief: as §2
# [15] = tested on: Homo sapiens; test: Potentiation of bevacizumab-induced inhibition of activated form of pMAPK expression in human GEO tumor xenografts in BALB/c mouse at 1 mg/kg, ip three times a week for 4 weeks measured after 8 weeks by ELISA; assay type: functional, organism-based; design: dose 1 mg/kg
# [16] = tested on: Homo sapiens; test: Inhibition of activated form of VEGF expression in human GEO tumor xenografts in BALB/c mouse at 1 mg/kg, ip three times a week for 4 weeks measured after 8 weeks by ELISA; assay type: functional, organism-based; design: dose 1 mg/kg
# [17] = tested on: Homo sapiens; test: Antitumor activity against human GEO tumor xenografted BALB/c mouse at 1 mg/kg, ip three times a week for 4 weeks measured after 8 weeks; assay type: functional, organism-based; design: dose 1 mg/kg; method in brief: as §2
# [18] = tested on: Homo sapiens; test: Inhibition of hVEGF level in human GEO tumor xenografts in BALB/c mouse at 1 mg/kg, ip three times a week for 4 weeks measured after 8 weeks by ELISA; assay type: functional, organism-based; design: dose 1 mg/kg; method in brief: as §4
# [19] = tested on: Homo sapiens; test: Inhibition of total amount of MAPK and Akt in human GEO tumor xenografts in BALB/c mouse at 1 mg/kg, ip three times a week for 4 weeks measured after 8 weeks by ELISA; assay type: functional, organism-based; design: dose 1 mg/kg
# [20] = Potentiation of bevacizumab-induced antitumor activity in cetuximab-resistant human GEO-CR tumor xenografted BALB/c mouse assessed tumor volume at 1 mg/kg, ip; assay type: functional; conditions: route intraperitoneal; method in brief: as §1
# [21] = tested on: HUVEC; test: Inhibition of adhesion to matrix in HUVEC at 1 uM by cell adhesion assay; assay type: functional, cell-based; conditions: Homo sapiens
# Method in brief: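 Wells were precoated for 1 h with Matrigel (1 mg/ml) or 0.1% BSA in serum-free medium as a negative control. HUVEC (20,000 per well) were then plated in serum-free medium with or without 1 μM test agent, and adherent cells were quantified.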
# [22] = tested on: HUVEC; test: Inhibition of migration in HUVEC at 1 uM by wound healing assay; assay type: functional, cell-based; conditions: Homo sapiens
# [23] = Potentiation of cetuximab-induced cytotoxicity in human MDA468 cells assessed as lysis at 5 uM by ADCC assay; assay type: functional, MDA-MB-468
# Method in brief: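 Effector cells were nonadherent PBLs from human PBMCs, preincubated 24 h with or without 5 μM test agent. MDA468 targets were loaded with BATDA, treated with or without cetuximab (10 μg/ml), and mixed with effectors at varying ratios for 2 h at 37°C. Lysis was read by europium fluorescence in the supernatant.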
structure (smiles),measurement,setting,value
Cc1cn([C@H]2C[C@H](OP(O)(=S)OC[C@H]3O[C@@H](n4ccc(N)nc4=O)[C@H](O)[C@@H]3OP(O)(=S)OC[C@H]3O[C@@H](n4cc(C)c(=O)[nH]c4=O)C[C@@H]3OP(O)(=S)OC[C@H]3O[C@@H](n4cnc5c(=O)nc(N)[nH]c54)[C@H](O)[C@@H]3OP(O)(=S)OC[C@H]3O[C@@H](n4cnc5c(N)ncnc54)[C@H](O)[C@@H]3OP(O)(=S)OC[C@H]3O[C@@H](n4ccc(N)nc4=O)[C@H](O)[C@@H]3OP(O)(=S)OC[C@H]3O[C@@H](n4ccc5c(=O)nc(N)[nH]c54)C[C@@H]3OP(O)(=S)OC[C@H]3O[C@@H](n4cc(C)c(=O)[nH]c4=O)C[C@@H]3OP(O)(=S)OC[C@H]3O[C@@H](n4cc(C)c(=O)[nH]c4=O)C[C@@H]3OP(O)(=S)OC[C@H]3O[C@@H](n4ccc(N)nc4=O)[C@H](O)[C@@H]3OP(O)(=S)OC[C@H]3O[C@@H](n4cc(C)c(=O)[nH]c4=O)C[C@@H]3OP(O)(=S)OCC(O)COP(O)(=S)O[C@H]3C[C@H](n4cc(C)c(=O)[nH]c4=O)O[C@@H]3COP(O)(=S)O[C@H]3[C@@H](O)[C@H](n4ccc(=N)[nH]c4=O)O[C@@H]3COP(O)(=S)O[C@H]3C[C@H](n4cc(C)c(=O)[nH]c4=O)O[C@@H]3COP(O)(=S)O[C@H]3C[C@H](n4cc(C)c(=O)[nH]c4=O)O[C@@H]3COP(O)(=S)O[C@H]3C[C@H](n4ccc5c(=O)nc(N)[nH]c54)O[C@@H]3COP(O)(=S)O[C@H]3[C@@H](O)[C@H](n4ccc(N)nc4=O)O[C@@H]3COP(O)(=S)O[C@H]3[C@@H](O)[C@H](n4cnc5c(N)ncnc54)O[C@@H]3COP(O)(=S)O[C@H]3[C@@H](O)[C@H](n4cnc5c(=O)nc(N)[nH]c54)O[C@@H]3COP(O)(=S)O[C@H]3C[C@H](n4cc(C)c(=O)[nH]c4=O)O[C@@H]3COP(O)(=S)O[C@H]3[C@@H](O)[C@H](n4ccc(N)nc4=O)O[C@@H]3COP(O)(=S)O[C@H]3C[C@H](n4cc(C)c(=O)[nH]c4=O)O[C@@H]3CO)[C@@H](CO)O2)c(=O)[nH]c1=O (stereo partly drawn),Activity,[1],Active
same,Activity,[2],Active
same,Activity,[3],Active
same,Activity,[4],inactive
same,Activity,[5],Active
same,Activity,[6],inactive
same,Activity,[7],95%
same,Activity,[8],90%
same,Activity,[9],Active
same,Activity,[10],Active
same,Activity,[11],inactive
same,Activity,[12],Active
same,Activity,[13],Active
same,Activity,[14],1.6 cm3
same,Activity,[15],Active
same,Activity,[16],Active
same,Activity,[17],Active
same,Activity,[18],Active
same,Activity,[19],inactive
same,Activity,[20],0.15 cm3
same,Activity,[21],Active
same,Activity,[22],Active
same,Activity,[23],60%
